Calls of active or inactive are those of the source. The calls are words filed in the database; no cut-off is given here.
Tests used:
[1] = target: T1, 5-hydroxytryptamine receptor 2A (Homo sapiens, UniProt P28223); assay: Displacement of [125I]DOI from human recombinant 5HT2A receptor expressed in HEK293 cells by scintillation counting
[2] = target: T1, 5-hydroxytryptamine receptor 2A; assay: Activity at human 5HT2A receptor expressed in HEK293 cells assessed as [3H]inositol phosphate production by scintillation counting; assay type: functional, cell-based
In short: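 HEK-293 cells transiently transfected with a mutated, constitutively active h5-HT2A receptor, labeled 18 h with […] [3H]myoinositol in serum- and myoinositol-free DMEM. Then 3 h at 37 °C in HBSS with LiCl (10 mM final), pargyline and compound. Lysis with ice-cold 0.1 M formic acid; total [3H]IP separated on AG1-X8 resin and counted by scintillation. Inverse-agonist pIC50.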

[3] = target: T2, 5-hydroxytryptamine receptor 2C (Homo sapiens, UniProt P28335); assay: Displacement of [3H]DOI from human recombinant 5HT2C receptor expressed in HEK293 cells by scintillation counting; assay type: cell-based; details: in the assay text read “[125I]DOI” for “[3H]DOI”
T2 sequence (P28335 whole entry): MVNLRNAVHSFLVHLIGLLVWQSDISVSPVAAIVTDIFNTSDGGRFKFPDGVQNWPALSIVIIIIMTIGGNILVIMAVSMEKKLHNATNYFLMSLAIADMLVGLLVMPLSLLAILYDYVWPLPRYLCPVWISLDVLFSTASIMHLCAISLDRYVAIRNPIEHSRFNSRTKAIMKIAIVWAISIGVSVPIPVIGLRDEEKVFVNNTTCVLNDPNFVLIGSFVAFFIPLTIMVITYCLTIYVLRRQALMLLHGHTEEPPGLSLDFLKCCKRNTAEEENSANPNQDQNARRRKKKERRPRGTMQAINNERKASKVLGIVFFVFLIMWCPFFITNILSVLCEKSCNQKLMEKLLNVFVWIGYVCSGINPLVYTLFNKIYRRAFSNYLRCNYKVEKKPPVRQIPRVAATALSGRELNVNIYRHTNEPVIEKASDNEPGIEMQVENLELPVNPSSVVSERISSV
In short: (§1)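 Crude membranes (5-25 μg protein) from HEK293 cells stably expressing human 5-HT2A or 5-HT2C. Radioligand [125I]DOI at 0.5 nM final; 10 μM cold DOI defines nonspecific binding. Buffer 20 mM HEPES pH 7.4, 10 mM MgCl2; 1 h at room temperature. Eight concentrations (1 pM–10 μM), each in triplicate. Vacuum filtration on GF/C, Tris wash, scintillation counting; pKi.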

[4] = target: T1, 5-hydroxytryptamine receptor 2A; assay: Displacement of [3H]DOI from human recombinant 5HT2A receptor expressed in HEK293 cells by scintillation counting; assay type: cell-based; details: in the assay text read “[125I]DOI” for “[3H]DOI”
In short: as §1

[5] = target: T2, 5-hydroxytryptamine receptor 2C; assay: Displacement of [125I]DOI from human recombinant 5HT2C receptor expressed in HEK293 cells by scintillation counting
[6] = test system: Rattus norvegicus; assay: Effect on behavioral activity in po dosed Sprague-Dawley rat assessed as reversal of DOI-induced inhibition of rearing behavior; assay type: functional
In short: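 Adult male Sprague-Dawley rats dosed orally with compound 45 min before DOI (0.3 mg/kg), which lowers rearing. Fifteen minutes later, rearing recorded in photocell-monitored locomotor activity cages. A dose-response curve for reversal of DOI-induced rearing decrease yields an ED50.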

[7] = Tmax in Wistar rat at 1.0 mg/kg, po; assay type: ADME, organism-based; set-up: dose 1 mg/kg, route oral; details: in vivo
In short: (§2)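 Male Wistar rats, fasted overnight, single oral dose in 80% Tween-80/20% water. Jugular vein blood sampled serially over 24 h ([…]); sodium-heparin plasma stored at -70 °C, quantified by HPLC/MS/MS (LLOQ 1 ng/mL, ULOQ 2000 ng/mL). n = 2-3 animals; noncompartmental analysis; values as mean ± SD.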

[8] = Half life in Wistar rat at 1.0 mg/kg, po; assay type: ADME, organism-based; set-up: dose 1 mg/kg, route oral; details: in vivo
In short: as §2

[9] = AUC (0 to infinity) in Wistar rat at 1.0 mg/kg, po; assay type: ADME, organism-based; set-up: time infinity, dose 1 mg/kg, route oral; details: plasma
In short: as §2

[10] = Cmax in Wistar rat at 1.0 mg/kg, po; assay type: ADME, organism-based; set-up: dose 1 mg/kg, route oral; details: in vivo
In short: as §2

[11] = test system: Rattus norvegicus; assay: Effect on behavioral activity in Wistar rat assessed as increase in non-rapid eye movement bout length at 1 mg/kg, po after 2 hrs; assay type: functional, organism-based; set-up: dose 1 mg/kg
In short: (§3)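 Male Wistar rats (300 ± 25 g) implanted for continuous EEG/EMG recording, 1 week recovery. Repeated-measures design: each rat received each treatment, including 80% Tween-80 vehicle, in random order by oral gavage. Non-REM sleep parameters scored hourly after dosing; at least five rats per compound.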

[12] = test system: Rattus norvegicus; assay: Effect on behavioral activity in Wistar rat assessed as increase in non-rapid eye movement delta power at 1 mg/kg, po after 2 hrs; assay type: functional, organism-based; set-up: dose 1 mg/kg
In short: as §3

T1 sequence (P28223 whole entry): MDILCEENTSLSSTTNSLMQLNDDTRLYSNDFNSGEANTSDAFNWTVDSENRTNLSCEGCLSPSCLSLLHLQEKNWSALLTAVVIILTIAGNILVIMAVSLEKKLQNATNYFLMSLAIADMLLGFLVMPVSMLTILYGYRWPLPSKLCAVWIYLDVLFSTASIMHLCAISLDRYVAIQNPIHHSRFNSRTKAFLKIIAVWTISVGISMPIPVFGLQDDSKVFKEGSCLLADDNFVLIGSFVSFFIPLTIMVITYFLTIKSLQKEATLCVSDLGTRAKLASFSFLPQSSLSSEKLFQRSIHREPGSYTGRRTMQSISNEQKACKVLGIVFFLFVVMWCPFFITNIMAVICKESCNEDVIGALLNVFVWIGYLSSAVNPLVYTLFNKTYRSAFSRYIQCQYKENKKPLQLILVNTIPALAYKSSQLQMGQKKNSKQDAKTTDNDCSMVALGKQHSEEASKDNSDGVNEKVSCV

Work on `COc1ccc(NC(=O)Nc2cccc(C(F)(F)F)c2)cc1-c1c(Br)cnn1C` yielded a Ki [1] of 0.398 nM, an IC50 ([2]; read-out: pIC50 (converted)) of 0.398 nM and a Ki [3] of 15.8 nM.
`COc1ccc(NC(=O)Nc2ccc(Br)cc2)cc1-c1c(Br)cnn1C` showed an IC50 ([2]; read-out: pIC50 (converted)) of 0.501 nM, a Ki [4] of 0.251 nM and a Ki [5] of 3.98 nM.
Compound `CC(C)Oc1ccc(NC(=O)Nc2ccc(Cl)cc2)cc1-c1c(Br)cnn1C` has a Ki [1] of 0.316 nM, an IC50 ([2]; read-out: pIC50 (converted)) of 1.58 nM and a Ki [3] of 10 nM.
With `COc1ccc(NC(=O)Nc2ccccc2F)cc1-c1c(Br)cnn1C` the Ki [4] was 1 nM and the Ki [5] was 398 nM.
In the case of `COc1ccc(NC(=O)Nc2ccc(N(C)C)cc2)cc1-c1c(Br)cnn1C`, the IC50 ([2]; read-out: pIC50 (converted)) is reported as 50.1 nM, the Ki [4] is reported as 1.58 nM and the Ki [5] is reported as 398 nM.
In the case of `COc1ccc(NC(=O)Nc2ccc(C(F)(F)F)cc2)cc1-c1c(Br)cnn1C`, the Ki [1] is reported as 0.316 nM, the IC50 ([2]; read-out: pIC50 (converted)) is reported as 1.58 nM and the Ki [5] is reported as 3.98 nM.
In the case of `COc1ccc(NC(=O)Nc2ccc(Cl)c(C(F)(F)F)c2)cc1-c1c(Br)cnn1C`, the Ki [1] is reported as 0.316 nM, the IC50 ([2]; read-out: pIC50 (converted)) is reported as 0.794 nM and the Ki [5] is reported as 3.16 nM.
Work on `CCOc1ccc(NC(=O)Nc2ccc(Cl)cc2)cc1-c1c(Br)cnn1C` yielded a Ki [3] of 2 nM and a Ki [4] of 0.251 nM.
`COc1ccc(NC(=O)Nc2ccc(Cl)cc2)cc1-c1c(Br)cnn1C` gave an IC50 [2] of 0.7 nM, an IC50 ([2]; read-out: pIC50 (converted)) of 0.794 nM and an ED50 [6] of 0.5 mg/kg. For the same compound, the Ki [3] was 10 nM, the Tmax [7] was 3 h and the Ki [4] was 0.501 nM. The half-life [8] was 3 h, the AUC(0-inf) [9] was 281 ng·h/mL and the Cmax [10] was 45 ng/mL. For the same compound, the Activity [11] was “Active” and the Activity [12] was “Active”.
Compound `COc1ccc(NC(=O)Nc2ccc(Cl)cc2)cc1-c1c(Br)cnn1C(C)C` has an IC50 ([2]; read-out: pIC50 (converted)) of 1.26 nM, a Ki [3] of 2.51 nM and a Ki [4] of 0.501 nM.
`COc1ccc(NC(=O)Nc2cc(F)cc(F)c2)cc1-c1c(Br)cnn1C` showed a Ki [1] of 0.316 nM, an IC50 ([2]; read-out: pIC50 (converted)) of 1.26 nM and a Ki [3] of 15.8 nM.
In the case of `COc1ccc(NC(=O)Nc2cccc(Cl)c2)cc1-c1c(Br)cnn1C`, the IC50 ([2]; read-out: pIC50 (converted)) is reported as 0.398 nM, the Ki [3] is reported as 15.8 nM and the Ki [4] is reported as 0.251 nM.
`COc1ccc(NC(=O)Nc2cc(C(F)(F)F)cc(C(F)(F)F)c2)cc1-c1c(Cl)cnn1C` gave an IC50 ([2]; read-out: pIC50 (converted)) of 3.98 nM, a Ki [4] of 1 nM and a Ki [5] of 63.1 nM.
For `Cn1ncc(Br)c1-c1cc(NC(=O)Nc2ccc(Cl)cc2)ccc1O`, the Ki [1] was 0.398 nM and the Ki [3] was 50.1 nM.
`COc1ccc(NC(=O)Nc2ccc(F)c(F)c2)cc1-c1c(F)cnn1C` gave an IC50 ([2]; read-out: pIC50 (converted)) of 2.51 nM, a Ki [4] of 1.26 nM and a Ki [5] of 398 nM.
With `COc1ccc(NC(=O)Nc2ccc(OC)c(-c3c(Br)cnn3C)c2)cc1` the IC50 ([2]; read-out: pIC50 (converted)) was 0.398 nM, the Ki [3] was 126 nM and the Ki [4] was 0.501 nM.
`Cn1ncc(Br)c1-c1cc(NC(=O)Nc2ccc(Cl)cc2)ccc1OCc1ccc(Cl)cc1` gave an IC50 ([2]; read-out: pIC50 (converted)) of 12.6 nM, a Ki [3] of 251 nM and a Ki [4] of 20 nM.
Work on `Cn1ncc(Br)c1-c1cc(NC(=O)Nc2ccc(Cl)cc2)ccc1OCc1ccccc1` yielded an IC50 ([2]; read-out: pIC50 (converted)) of 7.94 nM, a Ki [3] of 158 nM and a Ki [4] of 5.01 nM.

— ChEMBL document CHEMBL1157565, “Discovery of 1-[3-(4-bromo-2-methyl-2h-pyrazol-3-yl)-4-methoxyphenyl]-3-(2,4-difluorophenyl)urea (nelotanserin) and related 5-hydroxytryptamine2A inverse agonists for the treatment of insomnia” (J Med Chem, 2010)
